Most compounds without a hit are left out; they make up all but 6.9% or so of the library.
Calb biofilm kill: kills Candida albicans biofilms; C. albicans biofilm + clotrimazole, Alamar Blue; inhibition, % at 6 µM; actives 0.14% (n = 85,000); AID 834;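 active = inhibition above 20%; inactive = inhibition below 20%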;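 also: preformed 24 hr biofilms exposed to compound for 48 hr; 0% = biofilm without compound and 100% = blank killed by clotrimazole plus chlorhexidine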
PostGolgi ctrl: yeast control strain growth, post-Golgi counter-screen; inhibition, % at 10 µM; efflux-deficient yeast background strain, growth absorbance A615, 16 h; AID 738; actives 5% (n = 98,000)
PostGolgi yeast: growth inhibition of a yeast mutant, post-Golgi transport screen. post-Golgi transport phenotypic cell assay. inhibition, % at 10 µM. actives 0.9% (n = 98,000). AID 739;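 also: yeast cells grown in 1536-well plates; yeast grown about 18 h at 30C before absorbance read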
PTK2B oligo ant: Pyk2 (human) oligomerization antagonism; actives 0.83% (n = 99,000); Q293 cells, Pyk2 FERM NanoBiT luminescence; stronger effect = lower value; z-score (the deposit names both 25 µM and 10 µM); Q14289;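 active = Z-score of -3 or lower, scaled per plate to the spread of control and sample wells; inactive = z-score above -3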;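 also: negative z-score means lost luminescence so less FERM oligomerization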
FAK inh: inhibitors of human focal adhesion kinase. inhibition, %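 (tested at 7 µM)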. AID 727. actives 0.84% (n = 97,000). Q05397. biochemical FAK kinase activity assay; in the data active = inhibition above about 19%;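 also: 0% = DMSO and 100% = reference compound high control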
Target sequence (Q05397 whole entry, looked up): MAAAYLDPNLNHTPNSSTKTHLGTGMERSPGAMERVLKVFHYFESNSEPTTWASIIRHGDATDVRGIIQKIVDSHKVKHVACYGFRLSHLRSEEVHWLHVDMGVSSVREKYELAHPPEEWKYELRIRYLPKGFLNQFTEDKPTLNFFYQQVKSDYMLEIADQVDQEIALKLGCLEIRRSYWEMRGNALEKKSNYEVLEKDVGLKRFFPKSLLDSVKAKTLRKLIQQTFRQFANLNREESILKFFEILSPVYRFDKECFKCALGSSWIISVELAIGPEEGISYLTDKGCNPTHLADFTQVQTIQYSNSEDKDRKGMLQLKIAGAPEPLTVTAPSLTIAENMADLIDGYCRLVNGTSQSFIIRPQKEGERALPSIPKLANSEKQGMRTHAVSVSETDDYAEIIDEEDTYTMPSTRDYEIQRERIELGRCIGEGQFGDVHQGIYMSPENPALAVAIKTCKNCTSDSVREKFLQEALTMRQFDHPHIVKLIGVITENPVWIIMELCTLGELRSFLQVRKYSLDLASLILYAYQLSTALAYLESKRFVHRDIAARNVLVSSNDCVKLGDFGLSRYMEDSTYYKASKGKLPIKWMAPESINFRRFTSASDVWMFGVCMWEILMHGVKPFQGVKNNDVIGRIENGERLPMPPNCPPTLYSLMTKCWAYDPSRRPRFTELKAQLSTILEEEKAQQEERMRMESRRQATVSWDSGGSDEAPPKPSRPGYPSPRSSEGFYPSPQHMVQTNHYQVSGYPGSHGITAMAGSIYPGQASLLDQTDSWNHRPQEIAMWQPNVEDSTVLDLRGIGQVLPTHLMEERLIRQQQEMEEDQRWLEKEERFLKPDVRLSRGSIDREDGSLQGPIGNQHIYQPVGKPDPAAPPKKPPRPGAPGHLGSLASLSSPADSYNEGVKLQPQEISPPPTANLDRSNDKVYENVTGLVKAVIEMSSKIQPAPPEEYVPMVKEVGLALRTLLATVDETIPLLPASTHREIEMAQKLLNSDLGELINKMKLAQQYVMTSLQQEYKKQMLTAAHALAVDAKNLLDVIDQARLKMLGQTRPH
tolC growth inh: E. coli tolC mutant growth inhibition; E. coli BW25113 tolC mutant growth, OD615; actives 2.2% (n = 65,000); growth inhibition, % at 10 µM (by protocol);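 active = growth inhibition at or above a cutoff equal to the mean over every tested compound plus 3 SD, cut at about 60% in these data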;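 also: growth measured after 20 h incubation at 37 °C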
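Test system: E. coli BW25113 ΔtolC::kan bacteria; incubation: 37 °C, 20 h exposure; medium: LB broth supplemented with 50 µg/mL kanamycin; read-out basis: percent growth inhibition; signal: A615 absorbance measurement; compound: 10 µM final, single dose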
Starred values were filed as active, the others as inactive; . = no result given. Rule as the data show it, unless noted: active = inhibition above about 30%; inactive = the rest.

SMILES | Calb biofilm kill | PostGolgi ctrl | PostGolgi yeast | PTK2B oligo ant | FAK inh | tolC growth inh
Cc1ccc(N(CC(=O)N2CCOCC2)S(C)(=O)=O)cc1C | 4 | 3 | 6 | -0.46 | 1 | .
COc1cc(-c2nn3c(Cc4ccccc4)nnc3s2)cc(OC)c1OC | 12 | 43* | 20 | -1.7 | 8 | 2
CCOc1cnc(-c2ccc(Cl)cc2)o1 | . | -11 | -5 | 0.87 | 2 | .
c1ccc(N2CCN(c3ncnc4sc5c(c34)CCC5)CC2)cc1 | 9 | 7 | 0 | -0.64 | -1 | 5
CCOc1ccc(N2CC(C(=O)Nc3ccc(F)cc3F)CC2=O)cc1 (centres undefined) | . | 3 | 2 | 0.65 | -1 | -26
O=C(OC1CCN(c2ncc(C(F)(F)F)cc2Cl)CC1)c1ccc(Cl)cc1 | . | 1 | 5 | 0 | -3 | .
Cc1cc(C)nc(N(C#N)CC(=O)N2CCC(C(N)=O)CC2)n1 | 4 | 18 | 7 | 0.05 | 4 | -32
C[N+](C)(C)C/C=C1/COCO1 | 6 | 0 | -1 | -0.53 | 0 | -7
CN1CCN(c2ccc(Cl)cc2NC(=O)C2COc3ccccc3O2)CC1 (centres undefined) | 3 | 30* | -3 | -0.87 | . | 8
CN1C(=S)SC(/[N+]([O-])=C\c2cccs2)C1(C)C (centres undefined) | 4 | 0 | 0 | -0.25 | -5 | -16
O=c1nc(-c2ccccc2)c2cc(Cl)ccc2[nH]1 | 7 | -1 | -2 | -0.08 | -4 | -7
Cc1ccc(S(=O)(=O)NC(C)(C)CSc2nnc(Nc3ccccc3)s2)cc1 | 5 | 34* | 3 | -2.8 | 0 | .
CCOC(=O)/C(C#N)=C1/SC(CC)C(=O)N1c1ccc(Br)cc1 (centres undefined) | 15 | 8 | 2 | -0.01 | 2 | .
Cc1cc(=O)oc2cc(OCCSCCN3CCOCC3)ccc12 | -6 | 32* | 6 | 1.9 | 5 | 8
O=C(c1nn(Cc2ccccc2)c(=O)c2ccccc12)N1CCN(c2ccccn2)CC1 | 12 | 18 | 14 | -1.4 | 3 | 8
CC(C)c1ccc(N=c2c([N+](=O)[O-])nn(-c3ccc4c(c3)OCCO4)n2O)cc1 | . | -1 | -1 | -4* | -3 | .
N#Cc1c(/N=C/c2ccco2)oc(-c2ccccc2)c1-c1ccccc1 | -1 | 28 | -5 | . | 3 | 77*
CCN(CC(=O)Nc1c(C(=O)OC)[nH]c2ccc(C)cc12)c1ccc2c(c1)OCO2 | 1 | 53* | -2 | -0.03 | 4 | 5
CCOC(=O)CCS(=O)(=O)c1nc(-c2ccccc2)cc(C(F)(F)F)n1 | -1 | 73* | -6 | 0.15 | 0 | 43
CCN(CC)S(=O)(=O)c1cccc(C(=O)Nc2nc3cc4c(cc3s2)OCCO4)c1 | 7 | . | . | -3.5* | . | 46
Cc1ccc(Cn2c(=N)n(CC(O)COc3ccccc3)c3ccccc32)cc1 (centres undefined) | 5 | -5 | 0 | 0.39 | 1 | .
O=C(CSc1nc2ccccc2c(=O)n1-c1ccccc1)N1CCCC1 | 5 | 12 | 0 | 0.44 | -2 | .
CCOC(=O)c1c(C)cc(=O)oc1C | 8 | 4 | 14 | 1.5 | -3 | .
CC(C)Sc1nc(N)nc(-c2cccs2)c1C#N | . | 80* | 13 | -3 | 13 | .
O=C(Nc1cc(Cl)cc(Cl)c1)c1cccc(OC(F)F)c1 | . | 33* | 59* | -1.9 | -1 | .
SMILES | Calb biofilm kill | PostGolgi ctrl | PostGolgi yeast | PTK2B oligo ant | FAK inh | tolC growth inh
Cc1ccc(C2Oc3ccccc3C3=C2C(c2cccs2)n2ncnc2N3)cc1 (centres undefined) | 0 | 39* | 18 | -2 | 3 | .
Cc1cccn2c(=O)c3cc(C(=O)NCc4ccco4)c(=N)n(CCc4ccccc4)c3nc12 | 10 | . | . | . | . | 65*
COC(=O)c1ccc(NC(=S)Nc2ccc3ccccc3c2)cc1 | . | -19 | -15 | 0.33 | 2 | .
CC1CCN(c2ccc(C(=O)N3CCOCC3)cc2[N+](=O)[O-])CC1 | . | -3 | -5 | 0.15 | -4 | .
CCc1cc(=O)oc2cc(C)c(CN3CCCC(C)C3)c(O)c12 (centres undefined) | 6 | 0 | 33* | -0.25 | 15 | 8
COc1cc(C)ccc1OCCCCN1CC(C)OC(C)C1 (centres undefined) | 4 | 33* | 60* | -0.45 | 0 | .
Cc1cccc(NC(=O)CSc2nc3nc4c(cc3c(=O)n2-c2ccccc2)CCCC4)c1 | . | . | . | -2.1 | . | .

Screening data (PubChem)
